Laboratory results: ChEMBL document CHEMBL1124534, “Synthesis, mechanism of action, and biological evaluation of mitosenes” (1989)
Converted amounts (≈) assume the structure as drawn. Blank lines part the entries; values can stand above or below the molecule they belong to.

Key:
A204 = assay: In vitro antitumor activity against A204 rhabdomyosarcoma tumor cell line was determined; format: functional; details: Homo sapiens, read-out: ID50 (the source's name)
Method in brief: (§1)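 Cell growth inhibition in vitro measured by the PIT method, with mitomycin C as positive reference.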

L1210 = assay: In vitro antitumor activity against L1210 lymphocytic leukemia tumor cell line was determined; format: functional; details: Mus musculus, read-out: ID50 (the source's name)
Method in brief: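 Inhibition of L1210 leukemia colony formation in vitro, with mitomycin C as positive reference.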

WiDr = assay: In vitro antitumor activity against WiDr colon carcinoma tumor cell line was determined; format: functional; details: Homo sapiens, read-out: ID50 (the source's name); method in brief: as §1
Mus musculus [1] = assay: Body wieght treated/body weight untreated controls of compound (40 mg/Kg) was evaluated in vivo for antitumor activity against MAC 16 in female NMRI mice on day 12; format: functional
Mus musculus [2] = assay: Body wieght treated/body weight untreated controls of compound (40 mg/Kg) was evaluated in vivo for antitumor activity against MAC 16 in female NMRI mice on day 4; format: functional
Mus musculus [3] = assay: Percentage change in body weight [(day 6 - day 1)/ day 1] for antitumor activity against P388 Leukemia in CD2 mice at fractioned dose treatment of 25 mg/Kg; format: functional
Method in brief: (§2)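 Mouse P388 leukemia model. Drugs were given intraperitoneally, either as a single injection or once daily for 9 consecutive days (fractioned schedule). Outcomes were median survival time in days, %T/C, and % body weight change.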

Mus musculus [4] = assay: Percentage change in body weight [(day 6 - day 1)/ day 1] for antitumor activity against P388 Leukemia in CD2 mice at fractioned dose treatment of 70 mg/Kg; format: functional; details: in the assay text read “single dose treatment” for “fractioned dose treatment”; method in brief: as §2
Mus musculus [5] = assay: Mean relative body weight change of treated / mean relative body weight change of control when compound (50 mg/kg/day) administered to inhibit growth of human tumor xenograft GXF 97 was reported at day 21 in mice; format: functional
Method in brief: (§3)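 GXF 97 xenograft grown subcutaneously in nude mice for 24 days, then randomized; ip dosing began 1 day later, given on days 1-4, with 4-5 mice per group. Read-out is mean relative body weight change of treated divided by mean relative body weight change of controls, in %.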

Mus musculus [6] = assay: Percent change in body weight [(day 6 - day 1)/ day 1] when P388 Leukemic CD2 mice were treated with a compound (50 mg/Kg); format: functional
Mus musculus [7] = assay: Percentage change in body weight [(day 6 - day 1)/ day 1] for antitumor activity against P388 Leukemia in CD2 mice at fractioned dose treatment of 18 mg/Kg; format: functional; method in brief: as §2
Mus musculus [8] = assay: Mean relative body weight change of treated / mean relative body weight change of control when compound (50 mg/kg/day) administered to inhibit growth of human tumor xenograft GXF 97 was reported at day 14 in mice; format: functional; method in brief: as §3
Mus musculus [9] = assay: Mean relative body weight change of treated / mean relative body weight change of control when compound (50 mg/kg/day) administered to inhibit growth of human tumor xenograft GXF 97 was reported at day 28 in mice; format: functional; method in brief: as §3
Mus musculus [10] = assay: Median survival time in days for antitumor activity against P388 Leukemia in CD2 mice at a single dose treatment of 50 mg/Kg; format: functional
Method in brief: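 P388 leukemia-bearing mice were given one intraperitoneal injection. The read-out was median survival time in days, reported alongside %T/C and % body weight change.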

Mus musculus [11] = assay: Median survival time in days for antitumor activity against P388 Leukemia in CD2 mice at fractioned dose treatment of 18 mg/Kg; format: functional
Method in brief: (§4)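 P388 leukemia-bearing mice were dosed intraperitoneally once daily for 9 consecutive days (fractioned schedule). The read-out was median survival time in days, reported alongside %T/C and % body weight change.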

Mus musculus [12] = assay: Median survival time in days for antitumor activity against P388 Leukemia in CD2 mice at fractioned dose treatment of 25 mg/Kg; format: functional; method in brief: as §4
Mus musculus [13] = assay: Percent inhibition of compound (50 mg/Kg) was evaluated in vivo for antitumor activity against MAC 13 in female NMRI mice on day 2; format: functional
Method in brief: (§5)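 MAC 13 in female NMRI mice. Drugs were given in arachis oil BP by ip route on day 2 or day 29. % inhibition was derived from treated/untreated control tumor weight (volume); a negative value indicates stimulation.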

Mus musculus [14] = assay: Percent inhibition of compound (50 mg/Kg) was evaluated in vivo for antitumor activity against MAC 13 in female NMRI mice on day 29; format: functional; method in brief: as §5
Mus musculus [15] = assay: Ability of intraperitoneally administered compound (50 mg/kg/day) to inhibit growth of human tumor xenograft GXF 97 was assessed on day 14 tested in five mice; format: functional
Method in brief: (§6)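 GXF 97 human gastric xenograft grown subcutaneously in nude mice for 24 days, then randomized; dosing began 1 day later as ip injections on days 1-4. Groups had 4-5 mice. Tumor length and width were measured. %T/C = median relative tumor size of treated / median relative tumor size of controls.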

Mus musculus [16] = assay: Ability of intraperitoneally administered compound (50 mg/kg/day) to inhibit growth of human tumor xenograft GXF 97 was assessed on day 21 tested in five mice; format: functional; method in brief: as §6
Mus musculus [17] = assay: Percent T/C ([…]) for antitumor activity against P388 Leukemia in CD2 mice at a single dose treatment of 50 mg/Kg; format: functional
Method in brief: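 P388 leukemia mice given a single intraperitoneal injection. Median survival time (days) and body weight change were recorded. %T/C was derived from the survival of treated versus control mice.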

Mus musculus [18] = assay: Percent T/C ([…]) for antitumor activity against P388 Leukemia in CD2 mice at fractioned dose treatment of 18 mg/Kg; format: functional; method in brief: as §2
Mus musculus [19] = assay: Percent T/C ([…]) for antitumor activity against P388 Leukemia in CD2 mice at fractioned dose treatment of 25 mg/Kg; format: functional; method in brief: as §2
Mus musculus [20] = assay: Percent T/C ([…]) for antitumor activity against P388 Leukemia in CD2 mice at fractioned dose treatment of 70 mg/kg; format: functional; details: in the assay text read “single dose” for “fractioned dose”; method in brief: as §2
Mus musculus [21] = assay: Ability of intraperitoneally administered compound (50 mg/kg/day) to inhibit growth of human tumor xenograft GXF 97 was assessed on day 28 tested in five mice; format: functional; method in brief: as §6
Mus musculus [22] = assay: Relative tumor size on day 28 was reported when compound (50 mg/kg/day) administered to inhibit growth of human tumor xenograft GXF 97 in mice tested after 28 days; format: functional
Method in brief: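 GXF 97 human gastric xenograft grown subcutaneously in nude mice for 24 days, then mice randomized; treatment began 1 day later. Fractioned ip injections on days 1-4, or single iv injection on day 1; 4-5 mice per group. Tumor size from length and width; relative tumor size (% of controls) read at day 28.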

Mus musculus [23] = assay: Compound (40 mg/Kg) was evaluated in vivo for antitumor activity against MAC 16 in female NMRI mice on day 12 and ratio of tumor weight of treated to that of control was determined; format: functional
Mus musculus [24] = assay: Compound (40 mg/Kg) was evaluated in vivo for antitumor activity against MAC 16 in female NMRI mice on day 4 and ratio of tumor weight of treated to that of control was determined; format: functional
Mus musculus [25] = assay: Median survival time in days for antitumor activity against P388 Leukemia in CD2 mice at single dose treatment of 70 mg/kg
Mus musculus [26] = assay: Compound (50 mg/Kg) was evaluated in vivo for antitumor activity against MAC 13 in female NMRI mice on day 2 and ratio of tumor weight of treated to that of control was determined
Mus musculus [27] = assay: Compound (50 mg/Kg) was evaluated in vivo for antitumor activity against MAC 13 in female NMRI mice on day 29 and ratio of tumor weight of treated to that of control was determined

IC50 (A204): 1.2 µg/mL (≈ 4.31 µM)
IC50 (L1210): 1.33 µg/mL (≈ 4.78 µM)
IC50 (WiDr): 2.17 µg/mL (≈ 7.83 µM)
SMILES: COC1=CC(=O)c2c(c(CO)c3n2CCCC3O)C1=O (stereo not given)

IC50 (A204): 0.115 µg/mL (≈ 0.36 µM)
IC50 (L1210): 1.75 µg/mL (≈ 5.49 µM)
IC50 (WiDr): 0.287 µg/mL (≈ 0.899 µM)
SMILES: COC1=CC(=O)c2c(c(COC(C)=O)c3n2CCCC3O)C1=O (stereo not given)

IC50 (A204): 2.6 µg/mL (≈ 9.87 µM)
IC50 (L1210): 1.15 µg/mL (≈ 4.35 µM)
IC50 (WiDr): 2.6 µg/mL (≈ 9.87 µM)
SMILES: COC1=CC(=O)c2c(c(CO)c3n2CCC3O)C1=O (stereo not given)

IC50 (A204): < 0.1 µg/mL
IC50 (L1210): 0.942 µg/mL (≈ 2.7 µM)
IC50 (WiDr): 0.18 µg/mL (≈ 0.517 µM)
SMILES: CCNC(=O)OCc1c2c(n3c1C(O)CCC3)C(=O)C=C(OC)C2=O (stereo not given)

IC50 (A204): 0.001 µg/mL (≈ 0.00299 µM)
IC50 (L1210): 0.118 µg/mL (≈ 0.353 µM)
IC50 (WiDr): 0.029 µg/mL (≈ 0.0867 µM)
SMILES: CCNC(=O)OCc1c2c(n3c1C(O)CC3)C(=O)C=C(OC)C2=O (stereo not given)

The remaining lines, values behind:

SMILES: COC1=CC(=O)c2c(c(COC(C)=O)c3n2CCCC3OC(C)=O)C1=O (stereo not given)
IC50 (A204): 0.133 µg/mL (≈ 0.368 µM)
IC50 (L1210): 0.582 µg/mL (≈ 1.61 µM)
IC50 (WiDr): 0.115 µg/mL (≈ 0.318 µM)

SMILES: COC1=C(C)C(=O)c2c(c(COC(C)=O)c3n2CCCC3OC(C)=O)C1=O (stereo not given)
IC50 (A204): < 0.1 µg/mL
IC50 (L1210): 1.54 µg/mL (≈ 4.1 µM)
IC50 (WiDr): 0.171 µg/mL (≈ 0.456 µM)

SMILES: COC1=C(C)C(=O)c2c(c(CO)c3n2CCCC3O)C1=O (stereo not given)
IC50 (A204): 2.69 µg/mL (≈ 9.23 µM)
IC50 (L1210): 3.72 µg/mL (≈ 12.8 µM)
IC50 (WiDr): 5.89 µg/mL (≈ 20.2 µM)

SMILES: CCCC(=O)OCc1c2c(n3c1C(OC(=O)CCC)CC3)C(=O)C(C)=C(OC)C2=O (stereo not given)
IC50 (A204): 0.021 µg/mL (≈ 0.0503 µM)
IC50 (L1210): > 0.64 µg/mL
IC50 (WiDr): 0.069 µg/mL (≈ 0.165 µM)

SMILES: CCNC(=O)OCc1c2c(n3c1C(O)CCC3)C(=O)C(C)=C(OC)C2=O (stereo not given)
IC50 (A204): 0.05 µg/mL (≈ 0.138 µM)
IC50 (L1210): 1.17 µg/mL (≈ 3.22 µM)
IC50 (WiDr): 0.251 µg/mL (≈ 0.693 µM)

SMILES: CCOC(=S)SCc1c2c(n3c1CCC3)C(=O)C(C)=C(OC)C2=O
IC50 (A204): 0.585 µg/mL (≈ 1.6 µM)
IC50 (L1210): > 6.4 µg/mL
IC50 (WiDr): 3.71 µg/mL (≈ 10.1 µM)

SMILES: COC1=C(C)C(=O)c2c(c(CO)c3n2CCC3O)C1=O (stereo not given)
IC50 (A204): 0.641 µg/mL (≈ 2.31 µM)
IC50 (L1210): 2.6 µg/mL (≈ 9.39 µM)
BW (Mus musculus [1]): 93%
BW (Mus musculus [2]): 118%
BWC (Mus musculus [3]): 17.1%
BWC (Mus musculus [4]): -0.9%
BWC (Mus musculus [5]): 107.2%
BWC (Mus musculus [6]): 2.5%
BWC (Mus musculus [7]): 17.3%
BWC (Mus musculus [8]): 103.8%
BWC (Mus musculus [9]): 103.4%
MST (Mus musculus [10]): 11 days
MST (Mus musculus [11]): 11 days
MST (Mus musculus [12]): 11 days
I (Mus musculus [13]): 3%
I (Mus musculus [14]): -21%
T/C (Mus musculus [15]): 12.6%
T/C (Mus musculus [16]): 4.8%
T/C (Mus musculus [17]): 100%
T/C (Mus musculus [18]): 100%
T/C (Mus musculus [19]): 100%
T/C (Mus musculus [20]): 91%
T/C (Mus musculus [21]): 3.1%
Relative TS (Mus musculus [22]): 20.6%
T/C (Mus musculus [23]): 89%
T/C (Mus musculus [24]): 102%
IC50 (WiDr): 1.33 µg/mL (≈ 4.81 µM)
MST (Mus musculus [25]): 10 days
T/C (Mus musculus [26]): 97%
T/C (Mus musculus [27]): 121%

SMILES: COC1=C(Br)C(=O)c2c(c(COC(C)=O)c3n2CCCC3OC(C)=O)C1=O (stereo not given)
IC50 (A204): 4.14 µg/mL (≈ 9.39 µM)
IC50 (L1210): 1.12 µg/mL (≈ 2.54 µM)
IC50 (WiDr): 6.49 µg/mL (≈ 14.7 µM)

SMILES: CCNC(=O)OCc1c2c(n3c1C(O)CC3)C(=O)C(C)=C(OC)C2=O (stereo not given)
IC50 (A204): 0.001 µg/mL (≈ 0.00287 µM)
IC50 (L1210): 0.206 µg/mL (≈ 0.591 µM)
IC50 (WiDr): 0.051 µg/mL (≈ 0.146 µM)

SMILES: COC1=C(Br)C(=O)c2c(c(COC(C)=O)c3n2CCC3OC(C)=O)C1=O (stereo not given)
IC50 (A204): 0.479 µg/mL (≈ 1.12 µM)
IC50 (L1210): 0.217 µg/mL (≈ 0.509 µM)
IC50 (WiDr): 0.492 µg/mL (≈ 1.15 µM)

SMILES: CC(=O)OCc1c2c(n3c1C(OC(C)=O)CC3)C(=O)C(C)=C(N1CC1)C2=O (stereo not given)
IC50 (A204): 0.001 µg/mL (≈ 0.00269 µM)
IC50 (L1210): 0.166 µg/mL (≈ 0.446 µM)
IC50 (WiDr): 0.02 µg/mL (≈ 0.0537 µM)
